The results in this text go back to ChEMBL document CHEMBL4190188, “Neuroprotective Activity of Cerebrosides from Typhonium giganteum by Regulating Caspase-3 and Bax/Bcl-2 Signaling Pathways in PC12 Cells” (J Nat Prod, 2017).

For data set [1], the system named is PC-12. Nature of the data set: Cytotoxicity against rat PC12 cells assessed as decrease in cell viability at 20 uM after 24 hrs by MTT assay. In kind it is cell-based. The conditions noted are these: pc-12, 24 h. The method, boiled down:
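PC12 cells grown in DMEM with 10% FBS at 37 °C and 5% CO2, seeded at 10 000 cells/well and cultured 24 h. Compound added at 20 μM without glutamate (DMSO stock at 1000× final). Then MTT (5 mg/mL stock) added for 4 h at 37 °C, formazan dissolved in DMSO, and A570 read. Viability given as % of untreated control.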
Background: Formazan colour is commonly taken as a measure of viable cells.

Data set [2] deals with PC-12. Description: cells. Particulars: Rattus norvegicus, PC-12, 24 h.
The subject of data set [3] is PC-12. Description: Neuroprotective activity against 12.5 mM glutamate-induced toxicity in rat PC12 cells assessed as cell viability at 10 uM after 24 hrs by MTT assay. The format is functional, cell-based. The method in brief:
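Concentration-response run in PC12 cells co-exposed 24 h to 12.5 mM glutamate and compound at 0.1, 1, 5, 10, 15 or 20 μM. Viability by MTT (4 h at 37 °C, formazan in DMSO, A570), relative to untreated control; mean ± SD, n = 6.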

Data set [4] deals with PC-12. Description: Neuroprotective activity against 12.5 mM glutamate-induced apoptosis in rat PC12 cells assessed as early apoptotic cells at 1 uM after 24 hrs by Annexin V-FITC/propidium iodide staining based flow cytometry (reference value: 1.04%). In kind it is functional. On the technique in general: In flow cytometry, cells or beads pass a laser one at a time.
Data set [5] concerns PC-12. Description: Neuroprotective activity against 12.5 mM glutamate-induced apoptosis in rat PC12 cells assessed as early apoptotic cells at 0.1 uM after 24 hrs by Annexin V-FITC/propidium iodide staining based flow cytometry (reference value: 1.04%). The format is functional.
In data set [6] the test system is PC-12. Description: Neuroprotective activity against 12.5 mM glutamate-induced apoptosis in rat PC12 cells assessed as late apoptotic cells at 10 uM after 24 hrs by Annexin V-FITC/propidium iodide staining based flow cytometry (reference value: 45.53%). The format is functional.
Data set [7] deals with PC-12. Nature of the data set: Neuroprotective activity against 12.5 mM glutamate-induced apoptosis in rat PC12 cells assessed as increase in Bcl-2 level at 0.1 to 10 uM after 24 hrs by chemiluminescence based Western blot analysis. In kind it is functional, cell-based. The method in brief:
(§1)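 PC12 cells exposed 24 h to compound at 0.1, 1 or 10 μM, with or without 12.5 mM glutamate. Protein extracted in lysis buffer and quantified by BCA. Equal amounts run on 12% SDS-PAGE, blotted to nitrocellulose, blocked in 5% nonfat milk, then primary antibodies overnight at 4 °C and HRP secondaries. Cytochrome c measured in the cytosolic fraction. Mean ± SD, n = 3.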
On the technique in general: In western blotting, separated proteins are transferred to a membrane and probed.

The test system of data set [8] is PC-12. Description: Induction of apoptosis in rat PC12 cells assessed as late apoptotic cells at 10 uM after 24 hrs by Annexin V-FITC/propidium iodide staining based flow cytometry (reference value: 45.53%). The format is cell-based. The conditions noted are these: pc-12, 24 h.
Data set [9] deals with PC-12. Nature of the data set: Neuroprotective activity against 12.5 mM glutamate-induced apoptosis in rat PC12 cells assessed as decrease in caspase 9 level after 24 hrs by chemiluminescence based Western blot analysis. In kind it is functional, cell-based. The method, boiled down:
as §1

Data set [10] concerns PC-12. Nature of the data set: Neuroprotective activity against 12.5 mM glutamate-induced apoptosis in rat PC12 cells assessed as decrease in cytochrome c level at 0.1 to 10 uM after 24 hrs by chemiluminescence based Western blot analysis. In kind it is functional, cell-based. The method, boiled down: as §1
The subject of data set [11] is PC-12. Nature of the data set: Neuroprotective activity against 12.5 mM glutamate-induced apoptosis in rat PC12 cells assessed as late apoptotic cells at 0.1 uM after 24 hrs by Annexin V-FITC/propidium iodide staining based flow cytometry (reference value: 45.53%). In kind it is functional.
The subject of data set [12] is PC-12. Nature of the data set: Neuroprotective activity against 12.5 mM glutamate-induced apoptosis in rat PC12 cells assessed as early apoptotic cells at 10 uM after 24 hrs by Annexin V-FITC/propidium iodide staining based flow cytometry (reference value: 1.04%). In kind it is functional.
Data set [13] concerns PC-12. Description: Neuroprotective activity against 12.5 mM glutamate-induced toxicity in rat PC12 cells assessed as cell viability at 0.1 uM after 24 hrs by MTT assay.
Data set [14] deals with PC-12. Description: Induction of apoptosis in rat PC12 cells assessed as early apoptotic cells at 10 uM after 24 hrs by Annexin V-FITC/propidium iodide staining based flow cytometry (reference value: 1.04%). The format is cell-based. Particulars: pc-12, 24 h.
In data set [15] the test system is PC-12. Nature of the data set: Neuroprotective activity against 12.5 mM glutamate-induced apoptosis in rat PC12 cells assessed as decrease in caspase 3 level after 24 hrs by chemiluminescence based Western blot analysis. The format is functional, cell-based. The method in brief:
as §1

Data set [16] deals with PC-12. Description: Neuroprotective activity against 12.5 mM glutamate-induced apoptosis in rat PC12 cells assessed as late apoptotic cells at 1 uM after 24 hrs by Annexin V-FITC/propidium iodide staining based flow cytometry (reference value: 45.53%). In kind it is functional.
Data set [17] concerns PC-12. Nature of the data set: Neuroprotective activity against 12.5 mM glutamate-induced apoptosis in rat PC12 cells assessed as decrease in Bax level at 0.1 to 10 uM after 24 hrs by chemiluminescence based Western blot analysis. In kind it is functional, cell-based. The method, boiled down: as §1

SMILES strings stand for the structures. Calls of active or inactive are those of the source. No cut-off for these calls is given here.

A word on the EC50: it is the midpoint of the concentration-response curve. High values mean a need for much substance, low ones an effect from little substance. On to `CCCCCCCCC/C=C/CC/C=C/[C@@H](O)[C@H](CO[C@@H]1O[C@H](CO)[C@@H](O)[C@H](O)[C@H]1O)NC(=O)[C@H](O)CCCCCCCCCCCCCCCCCC`, for which the Activity entry in the data set with PC-12 [1] was “Non-Toxic”. For the same compound, the EC50 in the data set on PC-12 [2] worked out at 12.4 µM. Besides, in the data set on PC-12 [3], the result was Active.

Turning to `CCCCCCCCC/C=C\CC/C=C/[C@@H](O)[C@H](CO[C@@H]1O[C@H](CO)[C@@H](O)[C@H](O)[C@H]1O)NC(=O)[C@H](O)CCCCCCCCCCCCCCCCCCCC`, the Activity result in the data set with PC-12 [1] is “Non-Toxic”. In addition, in the data set with PC-12 [2], a half-maximal response (EC50) required 6.5 µM. In the data set on PC-12 [3], the outcome was Active.

`CCCCCCCCC/C=C/CC/C=C/[C@@H](O)[C@H](CO[C@@H]1O[C@H](CO)[C@@H](O)[C@H](O)[C@H]1O)NC(=O)[C@H](O)CCCCCCCCCCCCCCCCCCCC`: in the data set with PC-12 [1], the Activity entry was “Non-Toxic”. Moreover, the EC50 in the data set with PC-12 [2] amounted to 6.9 µM. For the same compound, the outcome in the data set on PC-12 [3] was Active.

On to `CCCCCCCCC/C=C\CC/C=C/[C@@H](O)[C@H](CO[C@@H]1O[C@H](CO)[C@@H](O)[C@H](O)[C@H]1O)NC(=O)[C@H](O)CCCCCCCCCCCCCCCC`, for which the Activity result in the data set on PC-12 [1] is reported as “Non-Toxic”. In the data set with PC-12 [2], the EC50 came out at 20.1 µM. Moreover, in the data set on PC-12 [3], the outcome was Active.

`CCCCCCCCC/C=C/CC/C=C/[C@@H](O)[C@H](CO[C@@H]1O[C@H](CO)[C@@H](O)[C@H](O)[C@H]1O)NC(=O)[C@H](O)CCCCCCCCCCCCCCCCCCC`: in the data set with PC-12 [1], the Activity entry is reported as “Non-Toxic”. This compound registered an EC50 in the data set with PC-12 [2] of 8.8 µM. In addition, in the data set on PC-12 [3], the result was Active.

On to `CCCCCCCCC/C=C\CCC[C@@H](O)[C@@H](O)[C@H](CO[C@@H]1O[C@H](CO)[C@@H](O)[C@H](O)[C@H]1O)NC(=O)[C@H](O)CCCCCCCCCCCCCCCCCCCC`, for which the Activity result in the data set on PC-12 [1] is on record as “Non-Toxic”. In the data set on PC-12 [2], this compound came in with an EC50 of 6.6 µM. Further, the outcome in the data set on PC-12 [3] was Active.

With `CCCCCCCCC/C=C\CC/C=C/[C@@H](O)[C@H](CO[C@@H]1O[C@H](CO)[C@@H](O)[C@H](O)[C@H]1O)NC(=O)[C@H](O)CCCCCCCCCCCCCCCCCCC`, the Activity result in the data set on PC-12 [1] is listed as “Non-Toxic”. Further, it took 8.9 µM to reach a half-maximal effect with PC-12 [2] (EC50). Moreover, the result in the data set with PC-12 [3] was Active.

Consider `CC1=NN(c2ccccc2)C(=O)C1` [EDARAVONE], for which, in the data set with PC-12 [2], the EC50 was determined as 9.2 µM.

As to `CCCCCCCCC/C=C\CC/C=C/[C@@H](O)[C@H](CO[C@@H]1O[C@H](CO)[C@@H](O)[C@H](O)[C@H]1O)NC(=O)[C@H](O)CCCCCCCCCCCCCCCCCCCCCC`, the Activity result was “Non-Toxic” in the data set with PC-12 [1]; 1.2% in the data set on PC-12 [4]; 1.79% with PC-12 [5]; 2.11% with PC-12 [6]; 1.49% in the data set on PC-12 [8]; “Dose-dependent effect” with PC-12 [9]. The Activity in the data set on PC-12 [11] is 30.63%; with PC-12 [12], 1.02%; in the data set on PC-12 [14], 0.62%; in the data set with PC-12 [15], “Dose-dependent effect”; in the data set on PC-12 [16], 22.38%. The result in the data set on PC-12 [7], in the data set with PC-12 [10], in the data set on PC-12 [13], with PC-12 [3] and in the data set with PC-12 [17] was Active. In the data set on PC-12 [2], the EC50 was found to be 2.5 µM.

On to `CCCCCCCCC/C=C\CC/C=C/[C@@H](O)[C@H](CO[C@@H]1O[C@H](CO)[C@@H](O)[C@H](O)[C@H]1O)NC(=O)[C@H](O)CCCCCCCCCCCCCC`, for which the Activity result in the data set on PC-12 [1] is “Non-Toxic”. The same compound yielded an EC50 in the data set with PC-12 [2] of 27.1 µM. Besides, the result in the data set with PC-12 [3] was Active.

Turning to `CCCCCCCCC/C=C/CC/C=C/[C@@H](O)[C@H](CO[C@@H]1O[C@H](CO)[C@@H](O)[C@H](O)[C@H]1O)NC(=O)[C@H](O)CCCCCCCCCCCCCC`, the Activity entry with PC-12 [1] is given as “Non-Toxic”. Besides, the EC50 with PC-12 [2] amounted to 29.7 µM. In addition, the result in the data set with PC-12 [3] was Active.

As for `CCCCCCCCC/C=C\CC/C=C/[C@@H](O)[C@H](CO[C@@H]1O[C@H](CO)[C@@H](O)[C@H](O)[C@H]1O)NC(=O)[C@H](O)CCCCCCCCCCCCCCCCCC`, in the data set on PC-12 [1], the Activity result is on record as “Non-Toxic”. In the data set with PC-12 [2], this compound registered a concentration for a half-maximal effect (EC50) of 12 µM. For the same compound, the result in the data set with PC-12 [3] was Active.

As for `CCCCCCCCC/C=C/CC/C=C/[C@@H](O)[C@H](CO[C@@H]1O[C@H](CO)[C@@H](O)[C@H](O)[C@H]1O)NC(=O)[C@H](O)CCCCCCCCCCCCCCCCCCCCCC`, in the data set with PC-12 [1], the Activity entry is “Non-Toxic”. Moreover, the half-maximal effective concentration (EC50) with PC-12 [2] is 2.7 µM. Also, the outcome with PC-12 [3] was Active.

Turning to `CCCCCCCCC/C=C/CC/C=C/[C@@H](O)[C@H](CO[C@@H]1O[C@H](CO)[C@@H](O)[C@H](O)[C@H]1O)NC(=O)[C@H](O)CCCCCCCCCCCCCCCC`, the Activity entry with PC-12 [1] is reported as “Non-Toxic”. In the data set on PC-12 [2], the EC50 came to 22.2 µM. Further, in the data set with PC-12 [3], the outcome was Active.
